Results from ChEMBL document CHEMBL1128339, “Discovery of 6,11-ethano-12,12-diaryl-6,11-dihydrobenzo[b]quinolizinium cations, a novel class of N-methyl-D-aspartate antagonists” (J Med Chem, 1995).

Tests used:
[1] = system: Mus musculus; assay: NMDA antagonistic activity was evaluated […] in cultured mouse cortical neurons by patch clamp recordings designed to measure closed state binding to NMDA receptor-ionophore complex; assay type: functional
[2] = biological target: Glutamate NMDA receptor; assay: Binding affinity at TCP site of NMDA receptor was determined in rat brain homogenate by [3H]TCP displacement.; assay type: tissue-based
[3] = system: Mus musculus; assay: NMDA antagonistic activity was evaluated […] in cultured mouse cortical neurons by patch clamp recordings designed to measure open state binding to NMDA receptor-ionophore complex; assay type: functional
[4] = system: Mus musculus; assay: NMDA antagonistic activity was evaluated […] in cultured mouse cortical neurons by patch clamp recordings designed to measure closed state binding to NMDA receptor-ionophore complex at 100 uM; assay type: functional
In short: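 Value is the percent inhibition of NMDA-induced current at 100 μM, under closed-channel conditions in mouse cortical neuronal cultures.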

[5] = LogD value of the compound; assay type: physicochemical; conditions: octanol/water
In short: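 LogD is the partition coefficient between octanol and pH 7.4 buffer. It was measured instrumentally by an outside laboratory.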

[6] = species: Mus musculus; assay: (§1) Ratio of IC50 value for closed channel binding to that of open channel binding.; assay type: functional
[7] = species: Mus musculus; assay: Inhibitory concentration against NMDA-induced cell death in cultured mouse cortical neurons; assay type: functional
[8] = biological target: Glutamate NMDA receptor (Rattus norvegicus) (UniProt P35439+Q00959+Q00960+Q00961+Q62645+Q8VHN2+Q9R1M7); assay: Compound at 10 uM was tested for the inhibition of radioligand [3H]TCP binding to TCP site of NMDA receptor in rat brain homogenate; assay type: tissue-based
[9] = system: Rattus norvegicus; assay: In vivo anti-ischemic activity was evaluated in a rat middle cerebral artery occlusion/ reperfusion model of focal ischemia at a dose of 6 mg/kg/h for 6.5 hr (iv, infusion); assay type: functional
In short: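 Rats underwent middle cerebral artery occlusion followed by reperfusion (focal ischemia). The drug was given by continuous intravenous infusion. The read-out was reduction in infarct volume (n = 15).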

[10] = as §1; assay type: functional

Structure (SMILES) | Ki [2] [nM] | IC50 [7] [nM] | other results
CCOC1(OCC)C2c3ccccc3C([n+]3ccccc32)C1(C)C.[Cl-] (stereo not drawn) | 5.3 |  | IC50 [1]: > 100000 nM; IC50 [3]: 260 nM; Inhibition [4]: -8.5%; logD [5]: -4.08; Ratio [6]: >384
COc1cccc(C2(c3cccc(OC)c3)CC3c4ccccc4C2c2cccc[n+]23)c1 (stereo not drawn) | 41 |  | 
c1ccc2c(c1)C1CC(c3cocn3)(c3cocn3)C2c2cccc[n+]21 (stereo not drawn) | 93 |  | 
c1ccc(C2(c3ccccn3)CC3c4ccccc4C2c2cccc[n+]23)nc1 (stereo not drawn) | 8.4 |  | 
Clc1cccc(C2(c3cccc(Cl)c3)CC3c4ccccc4C2c2cccc[n+]23)c1 (stereo not drawn) | 104 |  | 
Fc1ccc(C2(c3ccc(F)cc3)CC3c4ccccc4C2c2cccc[n+]23)cc1 (stereo not drawn) | 2210 |  | 
c1cncc(C2(c3cccnc3)CC3c4ccccc4C2c2cccc[n+]23)c1 (stereo not drawn) | 2270 |  | 
c1ccc2c(c1)C1CC(c3cncs3)(c3cncs3)C2c2cccc[n+]21 (stereo not drawn) | 120 |  | 
c1ccc2c(c1)C1CC(c3ccsc3)(c3ccsc3)C2c2cccc[n+]21 (stereo not drawn) | 1.8 | 45 | 
Brc1ccc(C2(c3ccc(Br)cc3)CC3c4ccccc4C2c2cccc[n+]23)cc1 (stereo not drawn) |  |  | inhibition [8]: 22%
c1ccc2c(c1)C1CC(c3ncc[nH]3)(c3ncc[nH]3)C2c2cccc[n+]21 (stereo not drawn) | 1670 |  | 
c1coc(C2(c3ccco3)CC3c4ccccc4C2c2cccc[n+]23)c1 (stereo not drawn) | 1.9 | 36 | 
C[C@]12N[C@H](Cc3ccccc31)c1ccccc12 [DIZOCILPINE] |  | 67 | IC50 [1]: 5800 nM; IC50 [3]: 100 nM; logD ([5]; read-out: logD): 1.79
c1ccc(C2(c3ccccc3)CC3c4ccccc4C2c2cccc[n+]23)cc1 (stereo not drawn) | 8.2 | 197 | 
Clc1ccc(C2(c3ccc(Cl)cc3)CC3c4ccccc4C2c2cccc[n+]23)cc1 (stereo not drawn) |  |  | inhibition [8]: 45%
c1ccc2c(c1)C1CC(c3ccncc3)(c3ccncc3)C2c2cccc[n+]21 (stereo not drawn) |  |  | inhibition [8]: 54%
COc1ccc(C2(c3ccc(OC)cc3)CC3c4ccccc4C2c2cccc[n+]23)cc1 (stereo not drawn) | 28100 |  | 
c1ccc2c(c1)C1CC(c3cc[nH]c3)(c3cc[nH]c3)C2c2cccc[n+]21 (stereo not drawn) | 3.1 | 30 | 
[Cl-].c1ccc2c(c1)C1CC(c3ccoc3)(c3ccoc3)C2c2cccc[n+]21 (stereo not drawn) | 1.8 | 39 | inhibition in vivo at 6 mg/kg/h [9]: 50%; IC50 [1]: > 100000 nM; IC50 [3]: 140 nM; Inhibition [4]: 12%; logD ([5]; read-out: logD): -3.41; Ratio [6]: >700
c1ccc2c(c1)C1CC(c3cc[nH]n3)(c3cc[nH]n3)C2c2cccc[n+]21 (stereo not drawn) | 13 | 271 | 
c1ccc2c(c1)C1CC(c3nccs3)(c3nccs3)C2c2cccc[n+]21 (stereo not drawn) | 17 |  | 
c1ccc(C2(N3CCCCC3)CCCCC2)cc1 [PHENCYCLIDINE] |  |  | IC50 [1]: 13900 nM; IC50 [3]: 270 nM; logD ([5]; read-out: logD): 1.76; Ratio [10]: 51
c1csc(C2(c3cccs3)CC3c4ccccc4C2c2cccc[n+]23)c1 (stereo not drawn) | 2.1 | 23 | 
Brc1cccc(C2(c3cccc(Br)c3)CC3c4ccccc4C2c2cccc[n+]23)c1 (stereo not drawn) | 185 |  | 
